Shown are actives, neighbours in structure and some others; about 3.1% of the full set was active somewhere.
FGF22 binding: binders of human FGF22 protein, primary screen, FGF22 synaptogenesis inhibitor project, biophysical, thermal shift, single point | recombinant FGF22 thermal shift, SYPRO orange fluorescence; percent of sucrose octasulfate shift, DMSO zero | activity (Tm shift, normalised), % at 9.99 µM | Fibroblast growth factor 22 (Homo sapiens), Q9HCT0 | 340,000 tested, 1.5% active;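 active = mean Tm shift, scaled 0 neutral to 100 positive control, at about 1.3% or above, every replicate too, limit read from the data; inconclusive = no clear call, values can overlap the other calls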
Target sequence (Q9HCT0 whole entry, looked up): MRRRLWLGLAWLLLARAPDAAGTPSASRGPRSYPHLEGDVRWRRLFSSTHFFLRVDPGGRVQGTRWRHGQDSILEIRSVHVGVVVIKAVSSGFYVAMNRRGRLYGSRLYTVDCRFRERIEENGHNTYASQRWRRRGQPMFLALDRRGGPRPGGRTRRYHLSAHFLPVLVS
EWS-Fli inh: EWS/Fli-driven NR0B1 reporter inhibitors, primary screen, A673 cells, NR0B1 luciferase, luminescence, MLPCN library; inhibition, % at 12.6 µM; 350,000 tested, 0.67% active; viability-normalised;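 active = mean inhibition of at least 50% after viability correction, with every replicate also passing that limit; inconclusive = mean reaches 50% but only one of two replicates passes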;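 also: firefly luciferase signal divided by Alamar Blue viability fluorescence both relative to DMSO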
Env fusion inh: inhibitors of HIV-1 Env-driven cell-cell fusion, primary screen, HeLa-JRFL effector, CEM21 target cells, luciferase; AID 651610, 2012; 360,000 tested, 1.1% active; inhibition, % at 12.3 µM;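 active = mean replicate inhibition score of at least 50 and every replicate individually at or above 50; inconclusive = only one of the two criteria met; inactive = mean below 50 and not all replicates reaching 50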;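 also: 0% = plate neutral controls and 100% = maraviroc near 300 nM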
FN deposit inh: inhibitors of fibronectin matrix deposition, primary screen, AH1F cells, Alexa488-fibronectin fluorescence, plate reader | AH1F fibroblasts, overnight | inhibition, % at 12.6 µM | 350,000 tested, 0.086% active;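 active = mean inhibition across replicates of 30% or more, regardless of how many single replicates reach that level; inconclusive = mean under 30% yet at least half of replicates reach 30%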;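 also: positive control wells lacked labelled fibronectin entirely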
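Material: AH1F fibroblasts assembling fluorescent fibronectin matrix; amount: 10000 AH1F cells/well; medium: DMEM, 2% serum; reagent: Alexa488-fibronectin, 24 nM final in well; dosing: single compound dose, delivered by pin transfer; incubation: 1 h adhesion, overnight exposure; detection: fluorescence after three HBSS washes, excitation 485 nm, emission 525 nm; measure: fibronectin deposition inhibition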
PGC1a acetyl inh: inhibitors of PGC1a acetylation signal, primary screen, cell-based, U2OS, AlphaScreen, inhibitor mode | AlphaScreen anti-acetyl-lysine; with virally co-expressed GCN5 acetyltransferase | inhibition, % at 15.6 µM | 350,000 tested, 0.17% active;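 active = every replicate shows inhibition of at least 40%; inconclusive = mean inhibition at least 40% but some replicate below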;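 also: 0% = neutral control wells and 100% = positive control wells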
PAX8 reporter: inhibitors of PAX8-driven TPO luciferase reporter, primary screen, RMG-I cells, single concentration; 360,000 tested, 1.2% active; SteadyGlo, 24 h; inhibition, % at 12.6 µM;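 active = mean replicate inhibition at least 60% with every replicate also reaching 60%; inconclusive = only one of the two criteria is met; inactive = mean below 60% and not all replicates reaching 60%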;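 also: luciferase light reporting Pax8 driven TPO promoter activity; plate controls were median of neutral control wells for no effect and mitoxantrone controls for full effect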
* hit, by the source's call; ? = inconclusive; nt = not tested or not shown; ! = a repeat was not active; [ ] = another dose, or the depositor's remark.

SMILES | FGF22 binding | EWS-Fli inh | Env fusion inh | FN deposit inh | PGC1a acetyl inh | PAX8 reporter
Cc1ccccc1S(=O)(=O)N1[C@H](CO)[C@@H](c2ccc(C#CC3CC3)cc2)[C@@H]1C#N | 0 | 13 | nt | -21 | -4 | 64*
O=C(NCCCN1CCc2ccccc2C1)Nc1ccc(Cl)cc1 | nt | nt | 79* | 7 | -21 | nt
COc1ccc(CN2C[C@@H](C)[C@H](OC)CN(C)C(=O)c3cc(NC(=O)C4CC4)ccc3OC[C@H]2C)cc1 | 0 | 1 | 22[16.7 µM] | 0 | 9 | nt
Cc1ccc(/C=N/NC(=O)c2nnn(-c3nonc3N)c2CSc2ccccc2)o1 | 43* | nt | 0 | 6 | 4 | -1
C[C@@H]1CN([C@@H](C)CO)C(=O)c2c(c3ccccc3n2C)-c2ccccc2CO[C@H]1CN(C)S(=O)(=O)c1cn(C)cn1 | 0 | -4 | -15[16.7 µM] | 3 | -3 | 3
C[C@H]1CN([C@@H](C)CO)C(=O)Cc2cc(NS(=O)(=O)c3ccccc3)ccc2O[C@H]1CN(C)S(=O)(=O)c1ccc(Cl)cc1 | 0 | 3 | -28[16.7 µM] | nt | 1 | 30
CC(C)CC#Cc1ccc2c(c1)O[C@@H](CN(C)Cc1ccc(F)cc1)[C@H](C)CN([C@@H](C)CO)S2(=O)=O | 0 | 31 | -16[16.7 µM] | nt | -3 | 28
C[C@@H]1CN([C@H](C)CO)C(=O)CCCn2cc(nn2)CO[C@H]1CN(C)Cc1cccc(C(=O)O)c1 | 0 | 1 | nt | -2 | -5 | 7
Cc1noc(C)c1S(=O)(=O)Nc1ccc2c(c1)CC(=O)N([C@@H](C)CO)C[C@@H](C)[C@H](CN(C)Cc1ccc(C(=O)O)cc1)O2 | 0 | -7 | 11[16.7 µM] | nt | 4 | -34
Cc1cc(C(=O)Nc2cccc3c2O[C@H](CN(C)Cc2ccc(Oc4ccccc4)cc2)[C@@H](C)CN([C@@H](C)CO)C3=O)n(C)n1 | nt | -19 | 15[16.7 µM] | nt | -1 | 68*
CC(C)(C)NC(=O)C1C(c2ccc(C(F)(F)F)cc2)=Nc2ccccc2N1C(=O)c1cccc(C(F)(F)F)c1 (stereo unspecified) | 0 | 17 | 67* | 2 | nt | 16
C=CCC[C@H](Cc1ccc(F)cc1)C(=O)OC[C@@H](NC(=O)[C@@H](CC=C)CC(=O)N(CCO)Cc1ccccc1)C(C)(C)C | 0 | 14 | 72* | -15 | nt | 64*
COc1ccc(NC(=O)Nc2ccc3c(c2)C(=O)N([C@H](C)CO)C[C@H](C)[C@H](CN(C)S(=O)(=O)c2ccc(C)cc2)O3)cc1 | 0 | 14 | 87*[16.7 µM] | nt | 1 | 7
COc1ccc(NC(=O)CN2CCc3ccccc3C2)c(OC)c1 | 0 | -21 | -3 | -3 | nt | 5
COc1cccc(C#Cc2ccc([C@@H]3[C@H]4CN(C(=O)c5ccccc5)CC(=O)N4[C@H]3CO)cc2)c1 | -1 | 13 | nt | nt | -15 | 37
Cc1cc(C)c(S(C)(=O)=O)c(N(C)N)n1 | 43* | -1 | 0 | 5 | -1 | 16
Nc1nonc1C(=O)NCCNCc1ccccc1 | nt | nt | nt | nt | 1 | nt
Cc1cc(C)cc(NS(=O)(=O)c2ccc(-c3cnc(C4CC4)o3)cc2)c1 | 0 | nt | -33 | -19 | -15 | 75*
C[C@H]1CN([C@@H](C)CO)C(=O)c2cc(NS(=O)(=O)c3cccs3)ccc2O[C@H]1CN(C)S(=O)(=O)c1ccc(Cl)cc1 | -1 | 3 | nt | -3 | 16 | nt
Cc1ccc(NC(=O)CSc2nc(-c3ccco3)cc(C(F)(F)F)n2)cc1C | nt | nt | 56* | 2 | nt | nt
O=S(=O)(c1cccc(F)c1)N1CC[C@@H]2[C@H](CO)Nc3ccc(-c4cccc(F)c4)cc3[C@@H]21 | 0 | 2 | nt | 19 | 6 | 7
C[C@@H]1CN([C@H](C)CO)C(=O)c2cccc(N(C)C)c2O[C@H]1CN(C)S(=O)(=O)c1cccs1 | 0 | -17 | 9[16.7 µM] | -2 | -13 | -2
COc1ccc2nc(NC(=O)C3CCN(S(=O)(=O)c4cccc5nsnc45)CC3)sc2c1 | nt | nt | 80* | 14 | 2 | 63*
COc1ccccc1-c1ccc2c(c1)O[C@H](CN(C)CC1CC1)[C@H](C)CN([C@H](C)CO)S2(=O)=O | nt | -12 | 16[16.7 µM] | nt | -16 | nt
C[C@H]1CN([C@@H](C)CO)C(=O)c2cccc(NC(=O)Nc3ccc(C(F)(F)F)cc3)c2O[C@@H]1CN(C)Cc1ccc(C(=O)Nc2ccccc2N)cc1 | 0 | 7 | nt | nt | -23 | 14
SMILES | FGF22 binding | EWS-Fli inh | Env fusion inh | FN deposit inh | PGC1a acetyl inh | PAX8 reporter
C[C@H]1CN([C@@H](C)CO)S(=O)(=O)c2ccc(C#CC3CCCCC3)cc2O[C@@H]1CN(C)Cc1cccnc1 | 0 | 35 | 19[16.7 µM] | nt | 64* | nt
C[C@H]1CN([C@@H](C)CO)S(=O)(=O)c2ccc(Br)cc2O[C@H]1CN(C)Cc1ccccc1 | 0 | -2 | 61*![16.7 µM] | -6 | -24 | 36
O=C(NC(=S)Nc1ccc(N2CCCCC2)c(Cl)c1)c1ccc2c(c1)OCCO2 | nt | nt | 70* | -9 | -3 | 14
C[C@@H]1CN([C@@H](C)CO)S(=O)(=O)c2ccc(-c3cccnc3)cc2O[C@H]1CN(C)C(=O)NC1CCCC1 | 0 | -3 | -12[16.7 µM] | -9 | -1 | -17
Cc1ccc(S(=O)(=O)NCC2COc3ccccc3O2)cc1 (stereo unspecified) | 0 | 7 | -11 | 1 | 9 | 1
Cc1noc(C)c1S(=O)(=O)N(C)C[C@H]1Oc2ccc(NS(=O)(=O)c3ccc(F)cc3)cc2CC(=O)N([C@@H](C)CO)C[C@@H]1C | 0 | -11 | 12[16.7 µM] | nt | -16 | nt
Cc1ccc(COc2ccccc2-c2cc(C(=O)N/N=C/c3cccnc3)[nH]n2)cc1 | 0 | 58* | -190 | 10 | nt | 17
O=C1C=CC(=O)N1CCCCCCCCCCN1C(=O)C=CC1=O | 0 | 37 | -36 | 44* | -6 | 68*
C[C@H]1CCCCO[C@H](CN(C)C)[C@@H](C)CN([C@@H](C)CO)C(=O)c2cc(N(C)C)ccc2O1 | 0 | -1 | -9[16.7 µM] | nt | 20 | -18
C[C@@H]1CN([C@@H](C)CO)C(=O)c2cc(NC(=O)Nc3ccc(F)cc3)ccc2O[C@@H](C)CCCCO[C@@H]1CN(C)C(=O)Nc1ccc2c(c1)OCO2 | 0 | 10 | nt | nt | -10 | 1
C[C@@H]1CN([C@H](C)CO)C(=O)Cc2cc(NC(=O)C3CC3)ccc2O[C@H]1CN(C)Cc1ccc(-c2ccccc2)cc1 | nt | -3 | 17[16.7 µM] | nt | -6 | 23
COc1ccc(S(=O)(=O)N(C)C[C@@H]2Oc3ccc(NC(=O)Nc4ccc5c(c4)OCO5)cc3C(=O)N([C@H](C)CO)C[C@@H]2C)cc1 | 0 | 0 | 76*[16.7 µM] | 1 | 7 | nt
CCCCOc1ccc(S(=O)(=O)Nc2cccnc2)cc1 | nt | nt | 69* | 15 | 4 | nt
CN1CCN(C(=O)C[C@H]2CC[C@@H]3[C@@H](COc4ccc(NC(=O)C5CCOCC5)cc4C(=O)N3C)O2)CC1 | 0 | -56 | -36[16.7 µM] | -3 | nt | -15
CS(=O)(=O)N(Cc1ccc(Cl)cc1)c1ccc(C(=O)NCCSc2ccccn2)cc1 | nt | nt | 85* | -7 | 6 | 22
CC(/C=C1\SC(=O)N(CC(=O)Nc2ccc(O)cc2)C1=O)=C\c1ccccc1 | 0 | 12 | nt | -11 | 6 | 87*
COc1ccc(NC(=O)COc2ccc(C)c(C)c2)cc1S(=O)(=O)N1CCCCC1 | 0 | 1 | 0 | -6 | nt | -9
CSCCC(NS(=O)(=O)c1ccc2c(c1)oc(=O)n2C)C(=O)NC1CCC(C)CC1 (stereo unspecified) | 0 | -3 | 60* | -11 | nt | 14
Cc1nnc(N/N=C/c2ccccc2C(F)(F)F)n1N | 0 | -6 | 7 | 7 | 3 | 85*
